# Compound activity: PubChem BioAssay, The Scripps Research Institute Molecular Screening Center
# The list is not random: actives were taken first. Their share in the collection is about 3.1%.
# OX1R antag-1: antagonists of human orexin 1 receptor (OX1R); AID 485270; OX1R-expressing cells, FRET antagonist read-out; O43613; hit rate 1.8% among 330,000; inhibition, % at 6.6 µM; in the data active means inhibition mostly above about 38%, no sharp cut-off; inactive means mostly below about 40%;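 further: 0% = agonist challenge alone and 100% = reference antagonist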
# Target sequence (O43613 whole entry, looked up): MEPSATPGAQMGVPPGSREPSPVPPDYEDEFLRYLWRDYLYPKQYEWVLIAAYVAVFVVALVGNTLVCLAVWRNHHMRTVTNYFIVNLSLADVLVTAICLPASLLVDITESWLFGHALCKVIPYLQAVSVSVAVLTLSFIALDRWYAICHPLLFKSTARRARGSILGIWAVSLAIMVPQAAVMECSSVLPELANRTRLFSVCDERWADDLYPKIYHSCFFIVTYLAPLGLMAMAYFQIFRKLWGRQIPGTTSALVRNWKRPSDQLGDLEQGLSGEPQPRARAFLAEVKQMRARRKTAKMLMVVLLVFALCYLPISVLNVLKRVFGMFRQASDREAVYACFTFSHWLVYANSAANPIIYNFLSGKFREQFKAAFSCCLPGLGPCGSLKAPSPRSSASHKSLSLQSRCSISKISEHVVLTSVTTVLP
# GalR3 antag: antagonists of human GalR3; AID 651719; HEK293 GalR3-CNG cAMP membrane potential fluorescence; galR3 body fused to GalR1 C-terminus; O60755; inhibition, % at 3 µM; hit rate 0.44% among 360,000;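 active means inhibition above the screen-wide average plus 3 SD, cut at about 13% in these data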;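 further: forskolin and galanin both at EC90 stimulate the cells; cAMP rise reported by CNG channel membrane potential dye signal; 0% = forskolin plus galanin with DMSO and 100% = forskolin alone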
# OX1R antag-2: human HCRTR1 antagonism; CHO/OX1R cells, Fluo-8 calcium fluorescence, orexin A; inhibition, % at 5 µM; hit rate 0.43% among 330,000; AID 434989;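 active means inhibition above its plate's threshold, mean inhibition of all tested compounds on the plate plus 3 SD, cut at about 37% in these data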;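 further: 0% = orexin A challenge wells and 100% = SB-334867-A antagonist wells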
# GPR7 antagonist: human neuropeptides B/W receptor 1 antagonism; P48145; GPR7-expressing cells, fluorescence antagonist assay; inhibition, % at 4.4 µM; hit rate 1.1% among 290,000; in the data active means inhibition above about 16%, passing the limit was not always enough;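 further: cells stimulated with the agonist NPW; 0% = agonist with vehicle and 100% = vehicle without agonist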
# CHO parental Ca: counter-screen for OX1R antagonists: effect in parental CHO cells | parental CHO-K1, ATP-induced calcium, Fluo-8 fluorescence | inhibition, % at 5.6 µM | hit rate 0.63% among 330,000;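 active means inhibition above that plate's mean sample inhibition plus 3 SD, cut at about 26% in these data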;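 further: 0% = ATP-challenged DMSO wells and 100% = DMSO wells without ATP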
#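 Test system: untransfected parental CHO cell line. Compound: one dose, 5.6 µM nominal. Detection: intracellular calcium via Fluo-8 no-wash fluorescent dye. Measure: % inhibition. Benchmarks: ATP-challenged DMSO wells low, unchallenged DMSO wells high.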
# Starred values were filed as active, the others as inactive; · = no result shown.
SMILES,OX1R antag-1,GalR3 antag,OX1R antag-2,GPR7 antagonist,CHO parental Ca
O[C@H]1C[C@H](c2ccc(Cl)cc2)N(Cc2cccs2)C[C@@H]1n1cc(-c2ccc(F)cc2)nn1,·,-5.1,·,·,·
CN(C(=O)CN1C(=O)c2ccc([N+](=O)[O-])cc2C1=O)C1CCCCC1,64.0*,-5.8,-7.0,·,-8.9
CCOC(=O)c1csc(-c2ccc(OC)c(OC)c2)n1,17.5,2.8,-23.2,-9.9,-4.5
Cc1cccc(CN2CCN(C3CN(CCc4ccccc4)S(=O)(=O)C3)CC2)c1 (centres undefined),·,-3.2,·,·,·
Cc1ccc(Oc2ncccc2N)c2c1CCC2,16.7,-2.0,-7.7,18.6*,-21.1
C=C(C)COc1ccc(-c2[nH]ncc2Oc2ccccc2OCC)c(O)c1,25.2,-2.3,5.0,-3.4,-8.2
CCn1nc(C)c(CNC(=O)CCc2nnc(-c3ccc(C(C)=O)s3)o2)c1C,63.3*,0.4,-16.8,-0.7,-10.5
CC(C)(C)N1C(=O)c2ccccc2NC(=O)C1C(=O)NCCc1ccccc1 (centres undefined),·,-8.4,·,·,·
CSc1cccc(N2CC(C(=O)N(Cc3nnc(-c4ccccc4Cl)o3)C3CC3)CC2=O)c1 (centres undefined),58.3*,-1.6,5.4,7.1,-10.0
c1ccc2c(CCNc3ncnc4nc[nH]c34)cccc2c1,22.4,-6.9,28.3,8.4,33.5*
Cc1cc(C)c(C(=O)NC2CCCc3c2cnn3-c2cccc(C)c2C)o1 (centres undefined),58.8*,-6.0,1.8,-18.8,-16.9
O=C(C(Br)=Cc1ccccc1)c1ccccc1,·,-4.4,·,·,·
CC(C)C[C@H]1COc2cccc(N3CCOCC3)c2S(=O)(=O)N1,·,-5.2,·,·,·
COC(=O)C1=C(C)N(Cc2ccc(Cl)cc2)C(=S)NC1c1ccc(Cl)cc1 (centres undefined),·,-9.9,·,·,·
Cc1ccc(OCC(=O)Nc2ccc3oc(=O)ccc3c2)cc1,7.1,-6.5,-9.4,7.2,1.8
COc1ccccc1-c1nnc(SCC(=O)Nc2ccc(N3CCOCC3)cc2)n1N,8.1,-4.5,-20.5,·,-5.7
Cc1ccc(C(=O)Nc2ncc([N+](=O)[O-])s2)cc1,54.2*,-11.8,1.6,14.2,12.0
Cc1ccc(C(C)C)c(OCC(=O)Nc2ccccc2N2CCN(C)CC2)c1,2.9,-4.5,-9.5,3.3,-14.8
Cc1cc(N2CCNC[C@H]2C)ccc1N1CCN(Cc2ccccc2)[C@H](C)C1,·,-8.2,·,·,·
O=C(c1nnsc1S(=O)(=O)c1ccc(Cl)cc1)N1CCOCC1,·,21.8*,·,12.0,·
COC(=O)c1ccc(NC(=O)c2ccc3nsnc3c2)cc1,12.4,-4.5,-17.6,-9.4,-3.5
O=C(O)c1ccc([N+](=O)[O-])cc1,·,-0.7,·,·,·
CNC(=O)C[C@@H]1CC[C@@H]2[C@H](COC[C@H](O)CN2S(=O)(=O)c2ccccc2Cl)O1,·,-4.7,·,·,·
CCCCn1c(SCCN2CCCCC2)nc2c1c(=O)n(C)c(=O)n2C,·,-8.2,·,·,·
CC(=O)c1sc(N/N=C\c2ccc(N(C)C)cc2)nc1C,57.5*,-5.4,-9.0,-5.6,-16.4
SMILES,OX1R antag-1,GalR3 antag,OX1R antag-2,GPR7 antagonist,CHO parental Ca
C=C(C)C(=O)Nc1cccc(C2=NOC3(C2)C[C@@H](C(N)=O)N(C(=O)c2cc([N+](=O)[O-])cc([N+](=O)[O-])c2C)C3)c1 (some centres undefined),23.2,-3.6,-23.8,·,-14.7
COc1ccc(C(=O)c2ccccc2C(=O)c2ccccc2)cc1,·,-4.6,·,·,·
NC(=O)c1ccc(C(=O)c2ccc([N+](=O)[O-])cc2)cc1,70.2*,-4.5,-3.9,-2.8,-10.8
O=C(/C=C/c1ccc(OCCCF)cc1)Nc1ccnc(-c2ccncc2)n1,84.5*,-7.9,21.7,-19.3,30.0
CC1(C)OC(=O)C2=C(C[C@@H](C3CCCCC3)O[C@H]2c2ccccc2)O1,·,-7.9,·,·,·
COc1ccc(-c2csc(NC(=O)c3ccccc3C(=O)O)n2)cc1,13.9,-4.3,-1.9,-5.9,2.7
